Series [1] can be described thus: Intrinsic clearance in mouse liver microsomes in presence of NADPH regeneration system.
The nature of series [2]: Half life in human liver microsomes in presence of NADPH regeneration system. Background: Liver microsomes are a subcellular fraction often used to study metabolism.
A short description of series [3]: Resistance index, ratio of IC50 for cytotoxicity in human DU145-TxR cells to IC50 for cytotoxicity in human DU145 cells. The series is classed as functional. In a few lines: (§1)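 Prostate lines cultured in RPMI 1640 with 10% FBS at 37 °C and 5% CO2: parental PC-3 with paclitaxel-resistant PC-3/TxR, and parental DU-145 with docetaxel-resistant DU-145/TxR. Cells seeded at 1,800–3,500/well and left overnight, then exposed 72 h to 10 concentrations (0.03 nM–1 μM) or DMSO vehicle, in quadruplicate. MTS read at 490 nm; IC50s by nonlinear regression; index = resistant IC50/parental IC50.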

Series [4] in a line: Intrinsic clearance in human liver microsomes in presence of NADPH regeneration system.
Series [5] relates to RPMI-7951. Nature of the series: Cytotoxicity in human RPMI7951 cells assessed as reduction in cell viability incubated for 72 hrs by MTS assay. The class given is functional, cell-based. The conditions noted are these: RPMI-7951, 72 h. (Tetrazolium assays rely on reduction of a dye to a coloured formazan, in cell work by metabolically active cells.)
Series [6] concerns Mus musculus. In words: Toxicity in human A375 cells xenografted mouse assessed as effect on body weight at 15 mg/kg, ip dosed every other day for 2 weeks relative to untreated control. The conditions noted are these: in vivo, 336 h. The series is classed as organism-based. A general note: A xenograft is tissue or cells of one species grown in another, often human tumour cells in immunodeficient mice.

For series [7], the system named is A-375. In words: Cytotoxicity in human A375 cells assessed as reduction in cell viability incubated for 72 hrs by MTS assay. The class given is functional, cell-based. As to conditions: A-375, 72 h.
The nature of series [8]: Half life in mouse liver microsomes in presence of NADPH regeneration system.
Series [9] is described as follows: Cytotoxicity in human DU145-TxR cells assessed as reduction in cell viability incubated for 72 hrs by MTS assay. The class given is functional, cell-based. In a few lines:
(§2)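 Prostate lines (parental PC-3 and DU-145, with paclitaxel- or docetaxel-resistant TxR sublines) grown in RPMI 1640 with 10% FBS and antibiotic/antimycotic at 37 °C, 5% CO2. Seeded at 1,800–3,500 cells/well overnight, then dosed at 10 concentrations, 0.03 nM–1 μM, plus DMSO vehicle, for 72 h, quadruplicate. MTS read at 490 nm; IC50 by nonlinear regression.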

A short description of series [10]: Cytotoxicity in human PC3-TxR cells assessed as reduction in cell viability incubated for 72 hrs by MTS assay. The series is classed as functional, cell-based.
Series [11] deals with PC-3. Nature of the series: Cytotoxicity in human PC3 cells assessed as reduction in cell viability incubated for 72 hrs by MTS assay. As to conditions: PC-3, 72 h. The class given is functional, cell-based.
In series [12] the test system is A-375. Nature of the series: Antitumor activity against human A375 cells xenografted in mouse assessed as inhibition of tumor growth at 30 mg/kg, ip dosed every other day for 2 weeks relative to untreated control. The series is classed as functional. As to conditions: A-375, ip, 336 h, read-out: TGI. In a few lines:
(§3)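 Nude mice (6–8 weeks) implanted s.c. in dorsal flank with 2.5×10^6 log-phase A375 cells in serum-free, phenol red-free medium mixed with Matrigel. At ~100 mm³ tumours, randomized (n = 8); i.p. 100 μL every other day for 2 weeks in PEG300:PBS 1:1, vehicle control.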

Series [13] in a line: Resistance index, ratio of IC50 for cytotoxicity in human PC3-TxR cells to IC50 for cytotoxicity in human PC3 cells. The class given is functional. The procedure, abridged:
as §1

The species entered for series [14] is Bos taurus. In words: Inhibition of bovine brain tubulin polymerization at 10 uM measured every 1 min for 20 mins by spectrophotometry.
In series [15] the test system is M14. Nature of the series: Cytotoxicity in human M14 cells assessed as reduction in cell viability incubated for 72 hrs by MTS assay. The series is classed as functional, cell-based. As to conditions: M14, 72 h.
For series [16], the system named is DU-145. Nature of the series: Cytotoxicity in human DU145 cells assessed as reduction in cell viability incubated for 72 hrs by MTS assay. The class given is functional, cell-based. As to conditions: DU-145, 72 h. In a few lines: as §2
A short description of series [17]: Half life in rat liver microsomes in presence of NADPH regeneration system.
The subject of series [18] is A-375. Nature of the series: Antitumor activity against human A375 cells xenografted in mouse assessed as reduction in tumor volume at 30 mg/kg, ip dosed every other day for 2 weeks. The class given is functional, organism-based. The procedure, abridged:
as §3

Series [19] has as its system A-375. Nature of the series: Antitumor activity against human A375 cells xenografted in mouse assessed as reduction in tumor volume at 15 mg/kg, ip dosed every other day for 2 weeks. The series is classed as functional, organism-based. The procedure, abridged:
as §3

In series [20] the test system is A-375. Nature of the series: Antitumor activity against human A375 cells xenografted in mouse assessed as reduction in tumor weight at 30 mg/kg, ip dosed every other day for 2 weeks. The series is classed as functional, organism-based. The procedure, abridged: as §3
The subject of series [21] is A-375. Nature of the series: Antitumor activity against human A375 cells xenografted in mouse assessed as inhibition of tumor growth at 15 mg/kg, ip dosed every other day for 2 weeks relative to untreated control. The class given is functional. As to conditions: A-375, ip, 336 h, read-out: TGI. The procedure, abridged:
as §3

Series [22] is described as follows: Intrinsic clearance in rat liver microsomes in presence of NADPH regeneration system.
For series [23], the system named is Mus musculus. In words: Toxicity in human A375 cells xenografted mouse assessed as effect on body weight at 30 mg/kg, ip dosed every other day for 2 weeks relative to untreated control. The series is classed as organism-based. As to conditions: in vivo, 336 h.
In series [24] the test system is A-375. In words: Antitumor activity against human A375 cells xenografted in mouse assessed as reduction in tumor weight at 15 mg/kg, ip dosed every other day for 2 weeks. The class given is functional. Set-up: scale not given: the % may be the effect or the level left. The procedure, abridged: as §3
The species named for series [25] is Homo sapiens. In words: Cytotoxicity in human DU145-TxR cells assessed as reduction in cell viability up to 1 uM incubated for 72 hrs by MTS assay. The class given is functional, cell-based. The procedure, abridged:
as §2

Calls of active or inactive are those of the source. The calls are words filed in the database; no cut-off is given here.

By CLint scaled is commonly meant the rate of metabolic loss divided by the concentration. As a reminder, the IC50 is the midpoint of a concentration-inhibition curve.

Regarding `COc1cc(C(=O)c2c[nH]c(-c3c[nH]c4ccccc34)n2)cc2c1OC=CO2`, the intrinsic clearance (CLint scaled) was 2.42 L/h/kg in [1] (liver microsomes), 0.462 L/h/kg in [4] (liver microsomes) and 0.786 L/h/kg in series [22] (liver microsomes). For the same compound, the t1/2 in series [2] was found to be 2.69 h; in series [8], 1.42 h; in [17], 3.57 h. The “Ratio IC50” value is on record as 1.9 in series [3] and 0.5 in series [13]. For the same compound, the IC50 in series [5] was 0.0033 µM; in series [7], 0.0011 µM; in series [9] it was 0.0815 µM; in [10] it was 0.0076 µM; in [11], 0.0152 µM; in series [15], 0.0012 µM. The IC50 in [16] was found to be 0.0422 µM. The Activity result in series [6] and in [23] was “Non-Toxic” in each case. Moreover, the inhibition in vivo at 30 mg/kg in [12] turned out to be 73.9%. Also, the inhibition entry in series [14] is “Active”. Also, the outcome in [18], in series [19] and in series [20] was Active. Besides, the inhibition in vivo at 15 mg/kg in series [21] was 54.8%.

Take `CC(=O)O[C@H]1C(=O)[C@@]2(C)[C@H]([C@H](OC(=O)c3ccccc3)[C@]3(O)C[C@H](OC(=O)[C@H](O)[C@@H](NC(=O)c4ccccc4)c4ccccc4)C(C)=C1C3(C)C)[C@]1(OC(C)=O)CO[C@@H]1C[C@@H]2O` [PACLITAXEL]: in series [24], the Activity was found to be 62.3%. In [25], the result was inactive. In addition, the IC50 in series [16] was 0.0015 µM. Moreover, the outcome in series [19] was Active. Further, the inhibition in vivo at 15 mg/kg in series [21] stood at 70.7%.

With `COc1cc(C(=O)c2c[nH]c(-c3cccc4[nH]ccc34)n2)cc2c1OC=CO2`, the IC50 stood at 0.0348 µM in series [5], 0.0171 µM in series [7] and 0.0138 µM in series [15].

Regarding `O=C(c1ccc2c(c1)OCO2)c1c[nH]c(-c2c[nH]c3ccccc23)n1`, the CLint scaled in [1] (liver microsomes) came to 1.51 L/h/kg; in series [4] (liver microsomes), 0.33 L/h/kg; in series [22] (liver microsomes) it was 1.1 L/h/kg. Also, the t1/2 worked out at 3.77 h in series [2], 2.28 h in series [8] and 2.55 h in [17]. For the same compound, the values for the half-maximal inhibitory concentration (IC50) in [5], in series [7] and in series [15] were 0.236 µM, 0.191 µM and 0.155 µM, respectively.

For the compound `COc1cc(C(=O)c2c[nH]c(-c3c[nH]c4cccc(C)c34)n2)cc2c1OC=CO2`, the half-inhibitory concentration (IC50) is 0.0088 µM in series [5] and 0.0061 µM in series [15].

As to `COc1cc(C(=O)c2c[nH]c(-c3c[nH]c4ccccc34)n2)cc2c1OCO2`, the CLint scaled came out at 4.17 L/h/kg in series [1] (microsomes), 0.976 L/h/kg in series [4] (microsomes) and 15.2 L/h/kg in series [22] (microsomes). For the same compound, the values for the t1/2 in series [2], in [8] and in series [17] were 1.28 h, 0.82 h and 0.18 h, respectively. The half-inhibitory concentration (IC50) in series [7] is 0.0035 µM; in series [15], 0.0056 µM.

As for `COc1cc(C(=O)c2c[nH]c(-c3c[nH]c4ccccc34)n2)cc2c1OCCCO2`, the 50% inhibitory concentration (IC50) in series [5] turned out to be 0.0477 µM; in [7], 0.0322 µM; in [15], 0.0382 µM.

Take `O=C(c1ccc2c(c1)OCCO2)c1c[nH]c(-c2c[nH]c3ccccc23)n1`: the intrinsic metabolic clearance (CLint scaled) in series [1] (liver microsomes) was 9.25 L/h/kg; in series [4] (liver microsomes) it was 0.357 L/h/kg; in series [22] (liver microsomes) it was 3.3 L/h/kg. The t1/2 is 3.5 h in series [2], 0.37 h in series [8] and 0.85 h in series [17]. The IC50 in [5] was determined as 0.214 µM; in series [7], 0.159 µM; in series [15] it was 0.119 µM.

With `COc1cc(C(=O)c2c[nH]c(-c3c[nH]c4ccccc34)n2)cc2c1OCCO2`, the intrinsic metabolic clearance (CLint scaled) in series [1] (liver microsomes) was 1.69 L/h/kg; in series [4] (liver microsomes), 0.586 L/h/kg; in series [22] (liver microsomes), 3.12 L/h/kg. In addition, the results for the t1/2 in series [2], in [8] and in [17] were 2.13 h, 2.03 h and 0.9 h, respectively. Also, the 50% inhibitory concentration (IC50) stood at 0.0292 µM in series [5], 0.021 µM in [7] and 0.0113 µM in [15].

The values above are taken from ChEMBL document CHEMBL4145696 (J Med Chem, 2018).
